Source: ChEMBL document CHEMBL1141449, “Diterpenes, sesquiterpenes, and a C15-acetogenin from the marine red alga Laurencia mariannensis” (2007)
Active and inactive are the calls of the source. No cut-off for these calls is given here.

Experiments:
[1] = tested on: Escherichia coli; experiment: Antibacterial activity against Escherichia coli by standard agar diffusion test; type: functional
In short: (§1)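 Agar diffusion assay following a cited standard method. Read-out is the diameter of the growth-inhibition zone, in mm.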

[2] = tested on: Candida albicans; experiment: Antifungal activity against Candida albicans by standard agar diffusion test; type: functional, organism-based; in short: as §1
[3] = tested on: Aspergillus niger; experiment: Antifungal activity against Aspergillus niger by standard agar diffusion test; type: functional, organism-based; in short: as §1
[4] = tested on: Staphylococcus aureus; experiment: Antibacterial activity against Staphylococcus aureus by standard agar diffusion test; type: functional; in short: as §1

CC/C(Br)=C/C=C\C1=C(Br)[C@H]2O[C@H](C=C=CBr)C[C@H]2O1 [LAURENMARIALLENE]
inhibition zone (IZ) [1]: 7 mm | Activity [2]: inactive | Activity [3]: inactive

C=C1CC[C@H](Br)C(C)(C)[C@@]12CCC(C)=C(Cl)C2
Activity [2]: inactive | Activity [3]: inactive

C=C1CC[C@H](Br)C(C)(C)[C@]12CC[C@@]1(C)[C@H](C2)[C@](C)(O)[C@H](O)C[C@@H]1Br
inhibition zone (IZ) [4]: 6.5 mm | inhibition zone (IZ) [1]: 6.5 mm | Activity [2]: inactive | Activity [3]: inactive

C=C[C@]1(C)CC[C@H]2C(C)=CC[C@@H](C)[C@]2(C)O1
Activity [2]: inactive | Activity [3]: inactive
